In ChEMBL document CHEMBL1177657, “Design and synthesis of novel hydroxyalkylaminomethylchromones for their IL-5 inhibitory activity” (Bioorg Med Chem, 2010):
Values joined by “and” are separate entries in the source; they are usually repeats but may differ in a detail not shown here. Identical values can stand only once.

What was measured:
Type in all cases: cell-based
[1] = biological target: T1, Interleukin-5 (Mus musculus) (UniProt P04401); test: Inhibition of interleukin-5 in mouse Y16 cells at 30 uM
T1 sequence (whole entry): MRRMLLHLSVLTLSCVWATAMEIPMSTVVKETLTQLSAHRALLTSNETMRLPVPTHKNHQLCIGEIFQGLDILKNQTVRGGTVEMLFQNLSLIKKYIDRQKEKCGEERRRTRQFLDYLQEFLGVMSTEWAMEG
In short: (§1)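 IL-5-dependent mouse pro-B Y16 cells were incubated with 3 units/mL mIL-5 for 48 h, with or without test sample. Cell metabolism was then read with the tetrazolium salt WST-1 as an index of proliferation.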

Interleukin-5 = biological target: T2, Interleukin-5 (Mus musculus, UniProt P04401); test: Inhibition of interleukin-5 in mouse Y16 cells; in short: as §1
T2 sequence (P04401 whole entry): T1 sequence (whole entry)

[2] = biological target: T1, Interleukin-5 (Mus musculus); test: Inhibition of interleukin-5 in mouse Y16 cells at 50 uM; in short: as §1

| Compound | inhibition [1] [%] | IC50 (Interleukin-5) | inhibition [2] [%] |
| --- | --- | --- | --- |
| O=c1c(CNCCCCCO)coc2cccc(OCC3CCCCC3)c12 | 20 | > 50 µM | – |
| O=c1c(CNCCO)coc2cccc(OCC3CCCCC3)c12 | 13 | > 50 µM | – |
| O=c1c(CNCc2ccccc2)coc2cccc(OCC3CCCCC3)c12 | 32 | > 50 µM | – |
| COc1ccc(NCc2coc3cccc(OCC4CCCCC4)c3c2=O)cc1 | 31 | > 50 µM | – |
| O=c1c(-c2ccc(O[C@@H]3O[C@H](CO)[C@@H](O)[C@H](O)[C@H]3O)cc2)coc2cc(O)cc(O)c12 [SOPHORICOSIDE] | – | 1.4 µM and 10.6 µM | 79.1 |
| O=c1c(CNCCCO)coc2cccc(OCC3CCCCC3)c12 | 15 | > 50 µM | – |
| O=c1c(CNC(CCO)c2ccccc2)coc2cccc(OCC3CCCCC3)c12 (centres undefined) | 30 | > 50 µM | – |
| O=c1c(CNc2ccccc2)coc2cccc(OCC3CCCCC3)c12 | 14 | > 50 µM | – |

The remaining lines, values ahead:

| inhibition [1] [%] | IC50 (Interleukin-5) | inhibition [2] [%] | Compound |
| --- | --- | --- | --- |
| 13 | > 50 µM | – | CCCC(CO)NCc1coc2cccc(OCC3CCCCC3)c2c1=O (centres undefined) |
| 88 | 18.5 µM | – | O=c1c(CNC(CO)c2ccccc2)coc2cccc(OCC3CCCCC3)c12 (centres undefined) |
| 93 | 17.3 µM | – | O=c1c(CNC(CO)CC2CCCCC2)coc2cccc(OCC3CCCCC3)c12 (centres undefined) |
| 43 | > 30 µM | – | COc1ccc(CNCc2coc3cccc(OCC4CCCCC4)c3c2=O)cc1 |
| 63 | 26.4 µM | – | CC(C)(CO)NCc1coc2cccc(OCC3CCCCC3)c2c1=O |
| 72 | 25.7 µM | – | O=c1c(CNC(CO)Cc2ccccc2)coc2cccc(OCC3CCCCC3)c12 (centres undefined) |
| 65 | 26.2 µM | – | CC(C)(C)C(CO)NCc1coc2cccc(OCC3CCCCC3)c2c1=O (centres undefined) |
| 50 | 28.5 µM | – | O=c1c(CNCc2ccc(O)cc2)coc2cccc(OCC3CCCCC3)c12 |
| 57 | 27.3 µM | – | O=c1c(CNc2ccc(O)cc2)coc2cccc(OCC3CCCCC3)c12 |
